Bioassay records (PubChem)
HCT116 bCat-KO: beta-catenin-lacking colon tumor cell growth suppression; HCT116 beta-catenin knockout viability, CellTiter-Glo, 60 h; hits give low values; viability, % at 10 µM; 140,000 tested, 1.5% active;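 active = viability at or under a set limit, the compound median less 4 SD, cut at about 6% in these data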;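 note: 0% = Hyamine 1622 control at 20 µM and 100% = untreated cell control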
Lung fibro prol: blocks proliferation of human lung fibroblasts | viability, % at 10 µM | AID 719 | 85,000 tested, 1.1% active | LL 47 human lung fibroblast viability, ATP luminescence; hits give low values;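 active = viability at or below 50% in the single dose screen; inactive = viability above 50%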;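 note: compound exposure lasted 72 h before the ATP readout; 100% = median luminescence of untreated cell-only wells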
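material = human LL 47 lung fibroblast cells | dosing = compounds added from tenfold dosing solution, 0.1% DMSO final | timing = overnight cell rest, 72 h compound treatment at 37 °C | measured by = CellTiter-Glo luminescence measuring cellular ATP | evaluation = % viability versus median cells-only luminescence | control set = cell-only wells, no compound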
HCT116 PTEN-null: suppresses growth of cells with PTEN deletion | HCT116 PTEN-null viability, CellTiter-Glo, 60 h; hits give low values | viability, % at 10 µM | 140,000 tested, 1.2% active | AID 827;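 active = viability at or below a set limit, 4 SD under the median of all tested compounds, cut at about 3.7% in these data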;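 note: PTEN knockout HCT116 line with beta catenin targeted HCT116 as companion control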
Pyk2 oligo antag: antagonists of human Pyk2 oligomerization | Q14289 | Q293 cells, Pyk2 FERM NanoBiT luminescence; hits give low values | z-score (the deposit names both 25 µM and 10 µM) | 99,000 tested, 0.83% active | AID 1347419;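 active = Z-score of -3 or lower, scaled per plate to the spread of control and sample wells; inactive = z-score above -3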;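 note: negative z-score means lost luminescence so less FERM oligomerization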
Target sequence (Q14289 whole entry, looked up): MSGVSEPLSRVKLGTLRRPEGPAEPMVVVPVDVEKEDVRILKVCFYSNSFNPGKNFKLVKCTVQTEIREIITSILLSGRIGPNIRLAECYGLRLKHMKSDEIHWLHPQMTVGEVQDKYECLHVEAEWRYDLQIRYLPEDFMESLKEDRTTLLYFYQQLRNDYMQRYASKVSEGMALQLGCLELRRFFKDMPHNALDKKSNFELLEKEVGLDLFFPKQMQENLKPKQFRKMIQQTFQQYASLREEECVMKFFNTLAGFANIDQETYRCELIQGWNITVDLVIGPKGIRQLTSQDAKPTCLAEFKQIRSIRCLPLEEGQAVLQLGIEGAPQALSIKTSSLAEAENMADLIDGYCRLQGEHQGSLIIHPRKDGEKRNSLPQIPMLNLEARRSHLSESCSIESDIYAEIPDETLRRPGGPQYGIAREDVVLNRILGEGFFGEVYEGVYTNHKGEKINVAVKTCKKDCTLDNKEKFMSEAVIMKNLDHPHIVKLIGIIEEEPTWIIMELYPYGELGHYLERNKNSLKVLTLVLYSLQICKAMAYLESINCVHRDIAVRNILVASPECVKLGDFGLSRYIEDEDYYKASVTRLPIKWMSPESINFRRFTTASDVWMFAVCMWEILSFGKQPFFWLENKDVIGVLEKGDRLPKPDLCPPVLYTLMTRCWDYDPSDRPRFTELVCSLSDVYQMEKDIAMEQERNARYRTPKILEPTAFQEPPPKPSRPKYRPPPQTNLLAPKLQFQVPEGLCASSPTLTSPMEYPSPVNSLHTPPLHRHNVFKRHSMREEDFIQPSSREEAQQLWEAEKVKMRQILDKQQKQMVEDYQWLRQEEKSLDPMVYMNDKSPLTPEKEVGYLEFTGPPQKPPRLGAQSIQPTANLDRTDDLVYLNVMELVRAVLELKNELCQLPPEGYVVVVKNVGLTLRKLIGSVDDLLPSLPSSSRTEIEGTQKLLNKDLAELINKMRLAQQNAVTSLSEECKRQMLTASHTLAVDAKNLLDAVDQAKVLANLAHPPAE
HUVEC prolif 384: inhibitors of human endothelial cell proliferation; 86,000 tested, 1.1% active; HUVEC proliferation, CellTiter-Glo luminescence, 72 h; hits give low values; viability, % at 10 µM (by protocol); AID 648;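 active = viability at or below 30%; inactive = viability above 30%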;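 note: 100% = median luminescence of DMSO-only cell control wells on each plate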
H69AR inhibit: blocks growth of human H69AR lung tumor cells; 85,000 tested, 6% active; viability, % at 10 µM; H69AR lung tumor viability, ATP luminescence, 72 h; hits give low values; AID 598;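 active = viability at or below 40%; inactive = viability above 40%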;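 note: multidrug resistant small cell line overexpressing MRP-1 efflux transporter; 100% = mean luminescence of untreated control wells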
* hit, by the source's call; . = not tested or not shown. This is one part of a sample in which hits are shown more often than they occur.

SMILES	HCT116 bCat-KO	Lung fibro prol	HCT116 PTEN-null	Pyk2 oligo antag	HUVEC prolif 384	H69AR inhibit
CCN(CC)S(=O)(=O)c1ccc(NC2CCCc3ccccc32)nc1 (configuration not stated)	0.6*	93.9	0.5*	-1.97	90.2	87.4
COc1cccc(-c2nc(-c3ccc(NC(=O)Cc4ccccc4OC)cc3)no2)c1	85.3	97.2	71.8	-0.75	100.6	107.0
CN(C)c1cccc(C(=O)Nc2cccc(F)c2)c1	72.0	100.0	72.6	0.05	84.8	83.2
Cc1ccccc1OCc1nc(-c2ccc(NC(=O)c3ccc4c(c3)OCO4)cc2)no1	60.6	29.9*	45.6	2.16	31.2	16.5*
O=S(=O)(Cc1ccccc1)N1CCc2ccccc21	60.2	96.5	44.1	.	76.6	27.6*
COC1(OC)N=C(N)C2(C#N)C(c3ccc(C)cc3)C12C#N (configuration not stated)	78.6	99.0	72.9	-0.16	96.0	93.5
COc1cc2c(=O)n(Cc3ccccc3)c(=O)n(CC(=O)NCC3CCCO3)c2cc1OC (configuration not stated)	85.0	.	100.6	0.02	.	.
CCCCCCc1nc2ccccc2c(=O)n1NC(=O)c1c(O)c2c(n(CC(C)C)c1=O)CCCC2	19.4	71.2	21.5	1.45	85.2	61.6
Cc1onc(-c2c(Cl)cccc2Cl)c1C(=O)N/N=C(\N)COc1ccc(Cl)cc1	5.9*	.	9.1	0.96	.	.
Cc1cc(C)c2nc(N3CCC(C(=O)NCCCN4CCCCC4)CC3)sc2c1	3.1*	2.7*	2.3*	-0.19	4.0*	58.0
COc1ccccc1-c1nnc(NC(=O)c2ccc(S(=O)(=O)N(C)C)cc2)o1	52.9	77.2	56.4	-1.19	75.1	102.2
COc1ccccc1-c1cc(C(F)(F)F)nc(S(=O)(=O)CCCC(=O)N2CCOCC2)n1	1.3*	3.2*	1.1*	-1.69	44.6	0.3*
Clc1ccc(Cn2ncc3c(NCc4ccco4)ncnc32)c(Cl)c1	22.7	.	18.1	.	50.8	26.1*
Nc1cc(-c2ccc(Cl)cc2)nn1S(=O)(=O)c1ccc(Cl)cc1	87.5	87.5	88.1	.	64.0	42.9
CCc1cccc(C)c1NC(=S)NCCc1c(C)[nH]c2ccc(C)cc12	3.5*	.	3.8	.	.	.
COc1ccc(NC(=O)CN2CCN(CC(=O)Nc3ccccc3Cl)CC2)cc1Cl	98.3	91.3	107.7	1.22	80.7	23.8*
N#Cc1c(-c2ccccc2F)cc(C2CC2)nc1SCC(=O)c1cccs1	83.1	.	74.4	.	.	.
COCCn1c(=NC(=O)c2cc(Cl)sc2Cl)sc2cc(S(N)(=O)=O)ccc21	7.7	.	2.3*	.	.	.
COc1ccc2c(C)nc(Nc3nc(C)cc(=O)[nH]3)nc2c1	.	8.6*	.	.	2.6*	22.7*
CCOC(=O)c1sc(NC(=O)CSc2nccc(C)n2)c(C#N)c1C	11.0	94.7	5.4	-0.65	89.0	7.2*
O=C(CSc1nnc(-c2ccccc2)o1)NC1CCS(=O)(=O)C1 (configuration not stated)	88.4	.	87.3	.	.	.
Clc1ccc(-n2ncc3c(NCc4ccco4)ncnc32)cc1	46.1	80.4	48.8	-0.39	75.0	11.7*
Cn1c(=O)[nH]c(=O)c2c1nc(N1CCCCCC1)n2CCCSc1nnnn1-c1ccccc1	86.7	.	86.4	.	.	.
COc1ccc(NC(=O)COC(=O)c2c3c(nc4ccccc24)CCCC3)cc1Cl	10.7	.	13.4	-4.62*	.	.
CCn1cc(C2C(C(=O)Nc3cc(C)ccn3)=C(C)NC3=C2C(=O)CC(C)(C)C3)c(C)n1 (configuration not stated)	88.8	.	95.5	.	.	.
SMILES	HCT116 bCat-KO	Lung fibro prol	HCT116 PTEN-null	Pyk2 oligo antag	HUVEC prolif 384	H69AR inhibit
CCOC(=O)c1ccc(N=c2sc(C(=O)OC)cc(=O)n2-c2ccc(C(=O)OCC)cc2)cc1	3.3*	.	3.9	.	.	.
O=C(O)c1ccc2c(c1)C(=O)N(c1ccc(Cl)cn1)C2=O	92.8	101.5	107.2	.	92.0	81.5
O=C(/C=C/c1cccc([N+](=O)[O-])c1)Nc1cccc(NC(=O)c2cccs2)c1	64.6	.	54.4	.	.	.
CCOC(=O)C(NC(=O)N(C)C)(Nc1sc(C)c(CC)c1C#N)C(F)(F)F (configuration not stated)	94.2	.	100.0	.	.	.
Cc1cccc(C)c1N1CCN(c2ccc3nnc(C(F)(F)F)n3n2)CC1	41.8	90.0	38.3	-2.23	12.6*	24.7*
N/C(COc1ccccc1)=N\NC(=O)c1cccnc1Oc1ccccc1	94.8	106.5	98.7	-0.2	113.1	84.8
CCOC(=O)CN/C=C(\C#N)c1ccccc1	98.3	.	97.8	.	.	.
COCC(C)n1c(C)cc(C(=O)COC(=O)c2c(C)nn(-c3ccccc3)c2C)c1C (configuration not stated)	77.1	94.2	81.3	-1.05	99.6	86.8
O=C(c1c(F)c(F)c(F)c(F)c1F)N1CCN(c2cccc(C(F)(F)F)c2)CC1	13.0	67.1	18.1	0.85	35.9	28.9*
NC(=O)c1ccccc1NC(=O)/C=C/c1cccc(Cl)c1	93.3	.	97.3	-3.23*	.	.
CC1CCCCN1C(=O)COC(=O)c1n[nH]c2ccccc12 (configuration not stated)	102.8	99.2	101.7	0.26	92.7	94.1
CCOc1ccc(NCc2cc3c(C(C)(C)C)nn(-c4ccccc4)c3[nH]c2=O)cc1	2.3*	.	1.2*	-1.44	.	.
CCn1c(=O)cc(OCC(=O)Nc2ccc(C)cn2)c2ccccc21	64.1	87.5	52.7	-0.46	81.3	97.3
O=C(c1cc(C2CC2)on1)N1CCN(C(c2ccccc2)c2ccccc2)CC1	91.3	.	94.4	.	.	.
COc1ccc(C2CC(c3ccccc3)Nc3nc(NC(=O)c4ccco4)nn32)cc1 (configuration not stated)	84.2	91.5	102.0	-3.7*	104.8	109.1
O=C(NCc1ccco1)c1ccc(Cn2c(=O)c3ccccc3n(Cc3cccc(Cl)c3)c2=O)cc1	60.6	68.1	63.2	-1.2	62.3	30.9*
CC(=O)CSc1nc2ccccc2o1	95.5	108.0	101.1	-0.76	104.3	106.5
c1ccc(-n2nnnc2Oc2cccc3cccnc23)cc1	49.0	89.6	24.9	-0.91	78.6	36.1*
Cc1cc(C)nc(NC(=O)CSc2nc3ccccc3s2)n1	93.4	88.5	89.5	0.08	86.2	90.5
Cc1cc(NC(=O)c2ccc3c(c2)C(=O)N(C)C3=O)no1	102.9	103.5	108.4	-0.41	94.2	91.1
Nc1c(C(=O)NCc2ccccc2)c2nc3ccccc3nc2n1CCCN1CCOCC1	6.5	.	4.1	.	.	.
CC(C)CC(=O)NC1(C(F)(F)F)C(=O)N(CC(C)C)C2=C1C(=O)CC(C)(C)C2 (configuration not stated)	95.1	.	90.2	.	.	.
COc1cccc(C(=O)N(Cc2ccccc2)Cc2cc3cc4c(cc3[nH]c2=O)OCCO4)c1	91.1	93.0	83.2	-3.3*	84.2	81.9
